Phagocyt inh = macrophage phagocytosis inhibition | J774A.1 macrophage IgG-bead phagocytosis, imaging | AID 1029 | inhibition, % at 5 µM | 110,000 compounds, 0.07% hits;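 active = inhibition above the mean of the plate negative controls plus 5 SD, cut at about 13% in these data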;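 note: phagocytic index as fraction of beads internalized from green versus red external bead signal; plate controls were DMSO negative control for no effect and cytochalasin-D positive control for full effect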
Cav32 inh = human Cav3.2 channel inhibition, primary screen; O95180; Cav3.2-expressing cells, Fluo-4 calcium fluorescence FDSS; active compounds read low; B-score at 10 µM; 100,000 compounds, 4% hits;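 active = single-dose well whose peak fluorescence ratio is a statistical outlier from its plate by either plate-standardised score or position-corrected B-score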
Target sequence (O95180 whole entry, looked up): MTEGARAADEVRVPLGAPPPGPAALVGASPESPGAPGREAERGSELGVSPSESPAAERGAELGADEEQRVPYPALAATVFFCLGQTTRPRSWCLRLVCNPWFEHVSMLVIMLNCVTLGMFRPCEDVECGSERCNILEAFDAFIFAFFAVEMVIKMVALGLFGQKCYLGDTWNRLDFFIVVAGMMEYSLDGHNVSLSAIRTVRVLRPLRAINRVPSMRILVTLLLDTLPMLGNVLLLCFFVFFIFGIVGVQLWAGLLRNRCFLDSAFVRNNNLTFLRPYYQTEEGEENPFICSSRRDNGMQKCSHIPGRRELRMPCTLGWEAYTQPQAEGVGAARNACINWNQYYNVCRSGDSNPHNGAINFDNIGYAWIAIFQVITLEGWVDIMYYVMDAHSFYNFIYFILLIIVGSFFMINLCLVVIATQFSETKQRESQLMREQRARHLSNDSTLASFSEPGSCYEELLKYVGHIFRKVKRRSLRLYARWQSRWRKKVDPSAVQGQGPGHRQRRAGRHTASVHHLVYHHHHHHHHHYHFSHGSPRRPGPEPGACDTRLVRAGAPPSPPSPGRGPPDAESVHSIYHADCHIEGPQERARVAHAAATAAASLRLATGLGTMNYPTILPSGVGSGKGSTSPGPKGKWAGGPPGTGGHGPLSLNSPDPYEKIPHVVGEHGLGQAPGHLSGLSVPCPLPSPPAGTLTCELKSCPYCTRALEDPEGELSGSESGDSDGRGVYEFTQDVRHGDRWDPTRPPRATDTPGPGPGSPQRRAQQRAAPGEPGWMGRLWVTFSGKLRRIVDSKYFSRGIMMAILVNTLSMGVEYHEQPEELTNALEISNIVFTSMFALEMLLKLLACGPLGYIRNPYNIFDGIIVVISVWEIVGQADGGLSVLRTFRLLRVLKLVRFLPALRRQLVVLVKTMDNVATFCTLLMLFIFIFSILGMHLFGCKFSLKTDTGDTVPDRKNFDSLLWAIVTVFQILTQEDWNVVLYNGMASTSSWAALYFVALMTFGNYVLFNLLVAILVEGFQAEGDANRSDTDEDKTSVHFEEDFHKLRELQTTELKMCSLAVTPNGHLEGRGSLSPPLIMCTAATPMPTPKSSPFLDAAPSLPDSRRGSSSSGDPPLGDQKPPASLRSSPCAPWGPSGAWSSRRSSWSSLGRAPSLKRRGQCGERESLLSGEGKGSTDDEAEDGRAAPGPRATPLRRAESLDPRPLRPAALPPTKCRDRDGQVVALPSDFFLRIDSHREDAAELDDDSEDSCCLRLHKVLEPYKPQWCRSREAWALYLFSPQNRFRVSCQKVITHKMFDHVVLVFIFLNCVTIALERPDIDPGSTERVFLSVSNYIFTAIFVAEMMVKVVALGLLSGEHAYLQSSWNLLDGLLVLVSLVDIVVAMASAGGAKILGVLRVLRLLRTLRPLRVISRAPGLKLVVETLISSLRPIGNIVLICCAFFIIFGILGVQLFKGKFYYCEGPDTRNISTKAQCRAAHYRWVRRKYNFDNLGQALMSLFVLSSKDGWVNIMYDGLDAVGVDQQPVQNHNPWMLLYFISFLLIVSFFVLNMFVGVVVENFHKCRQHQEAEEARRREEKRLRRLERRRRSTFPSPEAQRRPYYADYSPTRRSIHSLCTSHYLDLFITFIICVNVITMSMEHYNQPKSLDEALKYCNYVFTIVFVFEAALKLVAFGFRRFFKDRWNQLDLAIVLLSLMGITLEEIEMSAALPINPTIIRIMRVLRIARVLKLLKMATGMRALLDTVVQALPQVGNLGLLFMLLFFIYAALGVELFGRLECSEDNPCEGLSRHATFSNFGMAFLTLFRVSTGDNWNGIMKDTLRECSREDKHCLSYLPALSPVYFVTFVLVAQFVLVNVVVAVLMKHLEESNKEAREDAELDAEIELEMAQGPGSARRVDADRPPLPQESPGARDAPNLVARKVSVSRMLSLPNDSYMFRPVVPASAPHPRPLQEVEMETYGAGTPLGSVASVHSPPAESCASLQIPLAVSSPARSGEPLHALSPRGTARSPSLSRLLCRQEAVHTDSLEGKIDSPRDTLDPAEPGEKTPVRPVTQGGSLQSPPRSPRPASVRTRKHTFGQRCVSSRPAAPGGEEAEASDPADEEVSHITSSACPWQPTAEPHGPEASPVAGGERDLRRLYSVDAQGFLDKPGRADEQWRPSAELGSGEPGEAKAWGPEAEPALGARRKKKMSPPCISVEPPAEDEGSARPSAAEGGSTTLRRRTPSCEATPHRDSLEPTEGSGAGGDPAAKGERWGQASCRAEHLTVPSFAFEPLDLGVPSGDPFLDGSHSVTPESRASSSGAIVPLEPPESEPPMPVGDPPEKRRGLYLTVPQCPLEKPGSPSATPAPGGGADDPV
Measles CPE = protection of cells from measles virus; protection (pct of control), % at 4 µM; AID 841; Measles virus-infected cells, CPE protection, absorbance; 140,000 compounds, 1.5% hits; in the data active = protection mostly above about 24%, no sharp cut-off; inactive = mostly below about 26%
DAT uptake mod = changed human dopamine transporter uptake under cocaine IC80; Q01959; LLC-PK1 hDAT cells, [14C]-dopamine uptake with cocaine IC80; actives deviate in either direction; B-score at 10 µM; 110,000 compounds, 1.3% hits; AID 449768;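 active = Z score or B-score, a plate-position-corrected score, falls beyond the plate's 99.7% confidence bounds, in either direction; inactive = both scores lie inside the 99.7% bounds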;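 note: scored against the spread of the other compound wells on the same plate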
PTK2B oligo ant = antagonists of human Pyk2 oligomerization | z-score (the deposit names both 25 µM and 10 µM) | 99,000 compounds, 0.83% hits | Q293 cells, Pyk2 FERM NanoBiT luminescence; active compounds read low;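 active = Z-score of -3 or lower, scaled per plate to the spread of control and sample wells; inactive = z-score above -3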;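 note: negative z-score means lost luminescence so less FERM oligomerization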
HIV Rev-RRE inh = disrupts HIV-1 Rev binding to RRE RNA | P05866 | Rev peptide-RRE RNA binding, FRET | inhibition, % at 8 µM | 97,000 compounds, 0.79% hits | AID 704;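 active = inhibition above the screen-wide mean plus 3 SD, cut at about 35% in these data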;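 note: 0% = median DMSO wells and 100% = median Neomycin B control wells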
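Test system – labelled RRE RNA duplex and labelled Rev peptide · Reagent – labelled Rev peptide · Doses – one concentration, 8 µM nominal · Incubation – 5 + 15 min at 25 °C · Signal – FRET fluorescence readout · Read-out basis – % inhibition of FRET ratio versus controls · Control set – DMSO wells as 0% and neomycin B wells as 100% inhibition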
The depositor's hits bear a star; nt = no result given; [ ] = another dose, or the depositor's remark. Most compounds without a hit are left out; they make up all but 5.9% or so of the library.

SMILES	Phagocyt inh	Cav32 inh	Measles CPE	DAT uptake mod	PTK2B oligo ant	HIV Rev-RRE inh
CCCC(c1nnnn1CC1CCCO1)N1CCN(c2nc3ccccc3s2)CC1 (stereo not given)	nt	-0.622	4.8	0.164	-2.41	6.8
Cc1[nH]nc2c1C(c1cc(Br)cs1)C(C#N)=C(N)O2 (stereo not given)	-0.8	nt	6.5	nt	nt	nt
COc1ccc(NS(=O)(=O)c2ccc3oc(Nc4ccc5c(c4)OCCO5)nc3c2)cc1	-1.2	-0.594	92.5*	-0.864	-2.7	6.6
CCCCC(O)(CCCC)C(=O)NN(C(=O)OC)c1ccccc1	-1.5	nt	5.3	nt	nt	nt
COc1ccc(OC)c(NC(=S)NN2CCOCC2)c1	0.9	0.989	57.4*	-0.311	-0.18	2.4
CC1CCCCN1C(=O)CSCC(=O)Nc1nc(-c2cccs2)cs1 (stereo not given)	nt	-4.93*	14.6	0.0101	nt	nt
CCN(CCCNC(=O)CCCn1c(=O)[nH]c2ccccc2c1=O)c1cccc(C)c1	-2.2	-5.5*	40.5	0.228	0.02	4.2
O=C(NCCCN1CCCC1=O)c1ccc2c(c1)ncn2C1CCCCC1	nt	nt	41.3*	nt	nt	nt
Cc1c(C(=O)NCCc2ccccc2)oc2ccc(S(=O)(=O)N3CCOCC3)cc12	-0.3	0.259	18.9	-0.685	0.68	nt
CS(=O)(=O)N(CC(=O)N1CCN(c2ccccc2F)CC1)C1CCCCC1	nt	nt	10.2	0.0109	1.3	9.1
Cc1cc(C)n(CC(O)COc2ccc(OCC(O)Cn3nc(C)cc3C)cc2)n1 (stereo not given)	nt	nt	nt	nt	nt	-1.0
O=C(/C=C1\NCC2c3ccccc3CCN2C1=O)c1ccccc1 (stereo not given)	-0.5	-0.803	9.5	-0.146	0.72	4.7
O=C1CN(c2nc(-c3ccccc3)c3cc(Cl)ccc3n2)c2ccccc2N1	-9.4	nt	39.7*	nt	nt	nt
c1cc(CN2CCCCC2)cc(OCCCNc2nc3ccccc3s2)c1	nt	-4.34*	nt	-0.22	nt	nt
CC1(C)CC(=O)c2cc(NC(=O)c3ccccc3)c(=O)oc2C1	-0.8	nt	4.9	nt	nt	nt
Cc1cc(C)c(S(=O)(=O)N(CC(=O)N2CCOCC2)C2CCCCC2)c(C)c1	0.8	-0.0826	9.4	0.31	1.63	11.2
O=C1Nc2ccccc2C1(c1ccccc1)c1ccccc1	0.7	-9.52*	52.0*	0.51	-1.07	13.1
O=C(N/N=C/c1cccs1)/C(=C/c1ccccc1)NC(=O)c1ccccc1	nt	nt	7.0	nt	-0.77	nt
Cc1ccccc1N1CCN(C(=O)c2ccc(Oc3ccc(C(F)(F)F)cn3)cc2)CC1	-1.1	-5.97*	19.5	0.218	-1.02	2.7
O=C(Nc1cccc(C(F)(F)F)c1)c1ccc2nc(-c3ccco3)c(-c3ccco3)nc2c1	nt	-4.77*	6.1	0.564	-0.35	15.9
CCc1ccc(NCc2nc3ccccc3c(=O)[nH]2)cc1	-0.3	-1.23	5.1	-9.19*	-1.44	14.0
CCCNC(=S)N1CCC(C(=O)c2ccc(OC)cc2)CC1	nt	nt	22.4	nt	nt	nt
CCCCn1c(=O)n(CC(=O)Nc2ccc(OC)c(Cl)c2)c(=O)c2c1nc(CO)n2CCC	-2.4	-5.51*	10.1	0.639	-0.62	2.9
Cc1c(C(=O)NCC2CCCO2)oc2ccc(S(=O)(=O)N3CC(C)CC(C)C3)cc12 (stereo not given)	-0.4	-4.02*	11.2	1.27	nt	3.8
Cc1ccc(-c2csc(NC(=O)CSc3nc(C)cs3)n2)cc1	nt	-4.64*	11.3	-1.16	0.85	8.6
SMILES	Phagocyt inh	Cav32 inh	Measles CPE	DAT uptake mod	PTK2B oligo ant	HIV Rev-RRE inh
Nc1ccccc1C(=O)N/N=C1\C2CN3CCN(C2)CC1(c1ccccc1)C3	7.1	nt	6.4	nt	nt	nt
CC1CCN(S(=O)(=O)c2cn(CC(=O)N3CC(C)CC(C)C3)c(=O)c3ccccc23)CC1 (stereo not given)	nt	nt	7.3	nt	0.67	nt
O=C(Cc1ccccc1)NC(Nc1ccccc1)C(Cl)(Cl)Cl (stereo not given)	-1.0	-4.22*	7.0	-1.66	-0.06	12.7
O=c1c2ccccc2nc(SCc2nc3ccccc3s2)n1CCCO	-1.9	nt	8.1	nt	nt	nt
Cc1nc2ccccc2c2oc(C(=O)NCC3COc4ccccc4O3)cc12 (stereo not given)	0.2	-5.33*	6.0	0.229	nt	nt
CC(C)CSC1=NSC2=NC(=O)/C(=C\c3cccs3)C(=N)N12	-3.4	nt	20.5	nt	nt	nt
Cc1ccc2c(c1)c(C)c(C)n2CC(O)Cn1nnc2ccccc21 (stereo not given)	-5.2	-4.74*	7.1	-2.09	0.47	5.6
CCCCCCn1c(C(C)NC(=O)c2ccco2)nc2ccccc21 (stereo not given)	2.6	-10.4*	9.7	-0.418	-0.06	4.0
CC1=C(C(=O)OCc2ccccc2)C(c2ccc(C#N)cc2)NC(=O)N1CCCC(=O)O (stereo not given)	nt	0.0624	31.1*	-0.726	nt	nt
CC1CN(c2nc3ccccc3nc2C(C#N)C(=O)NCc2ccc3c(c2)OCO3)CC(C)O1 (stereo not given)	0.0	-7.88*	12.9	0.108	0.13	9.5
CC(O)c1c(OCc2ccccc2)ncnc1OCc1ccccc1 (stereo not given)	5.3	-5.11*	10.0	1.79	0.74	4.9
CCNc1ccc(Br)cc(C(=O)/C=C/c2c(Cl)cccc2Cl)c1=O	nt	-1.09	5.2	-0.143	0.22	88.7*[fluorescence artefact?]
CC1CCCC(C)N1C(=O)COC(=O)C(Cc1ccccc1)NC(=O)c1cccs1 (stereo not given)	-7.9	nt	3.5	nt	nt	nt
Clc1ccc2nc(N3CCNCC3)nc(-c3ccccc3)c2c1	8.6	0.802	1.7	1.75	-1.2	-0.1
COC(=O)c1sccc1NC(=O)c1csc(C)c1	-0.2	-1.27	25.4*	0.446	-0.52	7.0
COc1ccc(C(c2nnnn2Cc2ccccc2)N2CCN(c3ccccc3)CC2)cc1 (stereo not given)	-3.0	-4.55*	2.7	0.0681	-3.82*	nt
Cc1cccc(NC(=O)C23CCC(C)(C2Br)C3(C)C)c1 (stereo not given)	nt	-5.42*	11.9	-8.54*	-1.14	9.3
COc1ccccc1-n1cc(-c2ccc(Cl)cc2)[nH]c1=O	-7.4	nt	11.4	nt	nt	nt
CCN(CC)S(=O)(=O)c1cccc(C(=O)Nc2nc3cc4c(cc3s2)OCCO4)c1	-0.1	-0.222	9.2	0.0885	-3.45*	nt
CCOc1ccc2nc3c(cc2c1)CN(CCOC)C(=NCCOC)S3	nt	-0.619	6.0	-0.581	-0.92	-1.1
CCOc1ccccc1NC(=O)C1CCCN(S(=O)(=O)c2ccc(OC)c(C)c2)C1 (stereo not given)	-1.5	-4.62*	3.1	0.475	-0.63	12.3
C=CCSC(=S)NC1CCS(=O)(=O)C1 (stereo not given)	nt	nt	5.9	nt	nt	nt
Cc1sc2nc(CSc3nnc(Cc4cccs4)n3C3CCCCC3)[nH]c(=O)c2c1C	-0.6	-4.32	2.1	-1.06	-0.46	55.8*
Cc1cc(Br)cc(C)c1NC(=S)NC(=O)CC(C)C	3.0	nt	9.7	-7.96*	-1.41	1.5
Cc1ccc(S(=O)(=O)NCC(=O)OCC(=O)N2N=C(c3ccc(Cl)cc3)CC2c2ccco2)cc1C (stereo not given)	0.8	nt	9.9	nt	0.76	nt
CCOC(=O)Cc1csc(NC(=O)c2ccc(Br)o2)n1	0.2	0.339	6.5	0.0185	0.27	0.0
